Reference: paper PMC2806602 (The Journal of neuroscience : the official journal of the …, 2009)
Changes are numbered by the printed parent chain.

Assays:
GluRδ2^Lc D535A+D782A = molecular target: T1, GluRδ2^Lc D535A+D782A (Rattus norvegicus, UniProt Q63226, A654T/D535A/D782A); assay: Two-electrode voltage-clamp recordings in Xenopus oocytes, GluRδ2^Lc D535A+D782A; type: cell-based
T1 sequence (Q63226 24-1007 D535A/A654T/D782A): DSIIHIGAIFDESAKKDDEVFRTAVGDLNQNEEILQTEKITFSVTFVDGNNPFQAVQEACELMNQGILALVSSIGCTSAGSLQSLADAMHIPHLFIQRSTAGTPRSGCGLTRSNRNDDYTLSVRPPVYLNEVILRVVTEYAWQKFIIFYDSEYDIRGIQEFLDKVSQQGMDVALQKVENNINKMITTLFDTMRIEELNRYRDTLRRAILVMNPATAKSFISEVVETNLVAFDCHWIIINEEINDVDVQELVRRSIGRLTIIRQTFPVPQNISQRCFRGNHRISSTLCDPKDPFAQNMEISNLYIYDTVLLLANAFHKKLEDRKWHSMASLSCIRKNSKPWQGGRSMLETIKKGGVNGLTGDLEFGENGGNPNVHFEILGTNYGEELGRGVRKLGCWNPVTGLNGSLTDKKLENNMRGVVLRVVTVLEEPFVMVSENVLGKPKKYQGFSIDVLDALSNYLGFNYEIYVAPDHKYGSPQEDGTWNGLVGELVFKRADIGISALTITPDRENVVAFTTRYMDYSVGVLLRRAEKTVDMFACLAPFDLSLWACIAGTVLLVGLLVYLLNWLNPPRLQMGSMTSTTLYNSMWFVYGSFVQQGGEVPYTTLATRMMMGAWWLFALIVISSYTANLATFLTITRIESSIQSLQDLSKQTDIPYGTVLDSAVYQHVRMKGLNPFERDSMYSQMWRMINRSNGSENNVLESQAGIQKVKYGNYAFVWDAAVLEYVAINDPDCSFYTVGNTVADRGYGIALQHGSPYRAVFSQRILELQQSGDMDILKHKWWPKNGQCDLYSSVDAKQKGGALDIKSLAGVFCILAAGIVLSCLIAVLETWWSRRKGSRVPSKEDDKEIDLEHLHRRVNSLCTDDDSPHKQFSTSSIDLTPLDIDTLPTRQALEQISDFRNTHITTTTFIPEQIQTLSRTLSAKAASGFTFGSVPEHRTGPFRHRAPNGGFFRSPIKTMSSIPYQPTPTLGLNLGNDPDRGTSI

GluRδ2^Lc R530K = molecular target: T2, GluRδ2^Lc R530K (Rattus norvegicus, UniProt Q63226, A654T/R530K); assay: Two-electrode voltage-clamp recordings in Xenopus oocytes, GluRδ2^Lc R530K; type: cell-based; settings: 3 mM Ca^2+; baseline spontaneously active current; ± SEM
T2 sequence (Q63226 24-1007 R530K/A654T): T1 sequence (Q63226 24-1007 D535A/A654T/D782A) with R507K, A512D, A759D
Outline: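 Oocytes expressing the Lc mutant were kept in 25 μM NASP to prevent cytotoxicity. Two-electrode voltage clamp at −40 mV and 23°C, 24–72 h after cRNA injection. Bath: 90 mM NaCl, 3 mM KCl, 0.5 mM BaCl2, 10 mM HEPES, pH 7.6. Choline or NMDG chloride balanced Cl− and osmolarity. Values are fold increase over the Ca2+-free spontaneously active baseline on applying 3 mM Ca2+, given as mean ± SEM over oocytes.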

Row | D-serine + 0 mM Ca^2+ nH (GluRδ2^Lc D535A+D782A; Hill slope, 0 mM Ca^2+) | D-serine + 3 mM Ca^2+ nH (GluRδ2^Lc D535A+D782A; Hill slope, 3 mM Ca^2+) | Ca^2+ potentiation (relative to baseline) (GluRδ2^Lc R530K) [fold] | Ca^2+ potentiation (relative to baseline) (GluRδ2^Lc D535A+D782A; 3 mM Ca^2+, ± SEM) [fold] | Structure (SMILES)
1 | 1.0 | 1.1 |  |  | N[C@H](CO)C(=O)O [D-serine]
2 |  |  | 3.3 ± 0.20 | 0.6 ± 0.01 | [Ca+2] [Ca^2+, calcium]
